Experimental findings from ChEMBL document CHEMBL1136798, “Synthesis and pharmacological characterization of a series of geometrically constrained 5-HT(2A/2C) receptor ligands” (J Med Chem, 2003) are described below.

Active and inactive are the calls of the source. Where only a bound is given, the exact number is not on record here.

Test [1] has as its target T1, 5-hydroxytryptamine receptor 1A (Homo sapiens, UniProt P08908).
T1 sequence (P08908 whole entry): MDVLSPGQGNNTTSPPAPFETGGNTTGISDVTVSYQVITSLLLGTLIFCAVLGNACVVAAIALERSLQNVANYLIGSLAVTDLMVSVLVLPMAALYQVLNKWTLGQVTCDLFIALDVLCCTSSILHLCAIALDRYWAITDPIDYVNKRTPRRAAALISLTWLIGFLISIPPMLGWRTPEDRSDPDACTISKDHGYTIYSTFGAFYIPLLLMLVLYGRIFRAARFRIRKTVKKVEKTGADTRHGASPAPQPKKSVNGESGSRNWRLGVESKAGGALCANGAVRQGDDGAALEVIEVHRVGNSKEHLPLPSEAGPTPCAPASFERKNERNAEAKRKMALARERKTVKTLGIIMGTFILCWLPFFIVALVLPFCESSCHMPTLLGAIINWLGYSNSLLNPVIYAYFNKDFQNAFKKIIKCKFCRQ
Nature of the test: Tested in vitro for its ability to bind to 5-hydroxytryptamine 1A receptor using [3H]8-OH-DPAT as radioligand. In short, it runs like this:
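Human 5-HT1A receptor stably expressed in cells, used as harvested pellets. Competition used 2.0 nM [3H]-8-OH-DPAT in Tris/EDTA/MgCl2 buffer at pH 7.4, for 60 min at 25 °C. Nonspecific binding was defined with 10 µM 5-HT. Bound label was collected by filtration and counted by scintillation.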

In test [2] the target is T2, 5-hydroxytryptamine receptor 2A (Rattus norvegicus, UniProt P14842). Nature of the test: (§1) Tested for its ability to activate phospholipase C by quantification of IP3 at cloned rat 5-hydroxytryptamine 2A receptor. The gist of the method: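 They were pretreated for 15 min with 10 µM pargyline/10 mM LiCl, then exposed to drug for 30 min at 37 °C. Formic acid stopped the reaction. [3H]inositol phosphates were separated on Dowex-1 columns. Efficacy is expressed relative to serotonin.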

For test [3], the target named is T2, 5-hydroxytryptamine receptor 2A. In words: In vitro binding to 5-hydroxytryptamine 2A receptor using [125 I]-DOI. In short, it runs like this:
(§2)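 Stably transfected cells expressing the rat 5-HT2A or rat 5-HT2C receptor were harvested as frozen pellets. Nonspecific binding was set with 10 µM cinanserin (5-HT2A) or 10 µM mianserin (5-HT2C). Bound label was collected on PEI-soaked GF/B filters and counted by scintillation.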

In test [4] the target is T3, 5-hydroxytryptamine receptor 2C (Rattus norvegicus, UniProt P08909).
T3 sequence (P08909 whole entry): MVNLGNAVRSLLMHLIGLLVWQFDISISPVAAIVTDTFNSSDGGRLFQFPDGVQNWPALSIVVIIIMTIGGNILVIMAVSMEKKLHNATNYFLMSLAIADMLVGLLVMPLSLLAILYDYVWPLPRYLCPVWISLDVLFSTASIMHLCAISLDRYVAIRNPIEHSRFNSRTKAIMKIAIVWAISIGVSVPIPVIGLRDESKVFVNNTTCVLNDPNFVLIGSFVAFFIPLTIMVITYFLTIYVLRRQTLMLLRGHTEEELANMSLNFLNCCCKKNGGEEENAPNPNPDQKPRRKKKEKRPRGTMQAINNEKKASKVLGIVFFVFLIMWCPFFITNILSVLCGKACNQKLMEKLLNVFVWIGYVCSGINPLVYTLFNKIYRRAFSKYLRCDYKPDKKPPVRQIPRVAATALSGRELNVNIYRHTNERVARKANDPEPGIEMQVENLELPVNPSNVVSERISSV
Nature of the test: In vitro binding to 5-hydroxytryptamine 2C receptor using [125 I]-DOI. The gist of the method: as §2

For test [5], the species on record is Rattus norvegicus. Nature of the test: Maximum 5-HT stimulation was determined at 10 uM […]. Format: functional.
Test [6] concerns the target T2, 5-hydroxytryptamine receptor 2A. The test is described as §1. In short, it runs like this: (§3)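 Rat 5-HT2A-expressing cells at 70% confluency were labelled for 18-20 h with 1.0 µCi/mL [3H]-myo-inositol. They were pretreated for 15 min with 10 µM pargyline/10 mM LiCl, then exposed to drug for 30 min at 37 °C. Formic acid stopped the reaction. [3H]inositol phosphates were separated on Dowex-1 columns. Efficacy is expressed relative to serotonin.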
The source holds these as a separate data set.

Test [7] has the same target. Nature of the test: Tested in vitro for its ability to bind to 5-hydroxytryptamine 2A receptor using [125 I]-DOI as radioligand. The gist of the method: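 Stably transfected cells expressing the rat 5-HT2A or rat 5-HT2C receptor were harvested as frozen pellets. Competition used 0.20 nM [125I]-DOI in 50 mM Tris, 0.1 mM EDTA, 10 mM MgCl2, pH 7.4, for 60 min at 25 °C. Nonspecific binding was set with 10 µM cinanserin (5-HT2A) or 10 µM mianserin (5-HT2C). Bound label was collected on PEI-soaked GF/B filters and counted by scintillation.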

The species entered for test [8] is Rattus norvegicus. Nature of the test: Maximum 5-HT stimulation was determined […]. Format: functional. The gist of the method:
as §3

In test [9] the target is T2, 5-hydroxytryptamine receptor 2A. In words: Tested for its ability to activate phospholipase c by quantification of IP3 at cloned rat 5-hydroxytryptamine 2A receptor. In short, it runs like this:
as §3

For test [10], the species on record is Rattus norvegicus. In words: Compound was tested for effective dose in DOI trained rats. Format: functional.
Test [11] is filed under the species Rattus norvegicus. In words: Compound was tested for effective dose in LSD trained rats. Format: functional.
For test [12], the system named is Rattus norvegicus. Nature of the test: Compound was tested for effective dose in DOI trained rats; Partial substitution at 1-6 uM/Kg (0.36-[…]). Type of test: functional, organism-based.
Test [13] deals with Rattus norvegicus. Nature of the test: Compound was tested for effective dose in LSD trained rats; Partial substitution at 1-6 uM/Kg (0.36-[…]). Format: functional, organism-based.

T2 sequence (P14842 whole entry): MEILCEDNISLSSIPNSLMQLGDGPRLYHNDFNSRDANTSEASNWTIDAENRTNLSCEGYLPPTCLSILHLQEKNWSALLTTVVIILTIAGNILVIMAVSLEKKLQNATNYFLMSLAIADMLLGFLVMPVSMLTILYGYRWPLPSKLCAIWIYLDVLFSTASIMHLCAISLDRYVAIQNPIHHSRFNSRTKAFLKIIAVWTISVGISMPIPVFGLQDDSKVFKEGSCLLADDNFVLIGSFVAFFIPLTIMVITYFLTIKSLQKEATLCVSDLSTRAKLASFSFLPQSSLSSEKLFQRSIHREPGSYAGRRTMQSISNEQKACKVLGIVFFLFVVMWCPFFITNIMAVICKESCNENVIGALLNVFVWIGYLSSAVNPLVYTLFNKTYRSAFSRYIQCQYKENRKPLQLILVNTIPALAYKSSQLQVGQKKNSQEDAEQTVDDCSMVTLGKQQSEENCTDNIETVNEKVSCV

In general, Ki refers to a dissociation constant, usually derived from enzyme kinetics or from competition with a known ligand. In general, EC50 refers to the concentration giving half of the maximal effect. On to `COc1ccc2occ3c2c1[C@H](CN)CC3`, for which the Ki in test [1] worked out at 860 nM; in test [3], 200 nM; in test [4], 11 nM. The compound also came in with a half-maximal effective concentration (EC50) in [2] greater than 10000 nM. Moreover, the Max in test [5] worked out at 10%.
As to `COc1cc(Br)c2c3c1[C@H](CN)CC[C@H]3CO2`, the Ki in test [1] was 550 nM; in test [7], 9.3 nM; in test [4] it was 4.9 nM. Besides, the concentration for a half-maximal effect (EC50) in test [6] was found to be 340 nM. Also, the Max in test [8] is reported as 37%.
As for `COc1cc(Br)c2c3c1C[C@H](N)C[C@@H]3CO2` (relative stereo), the inhibition constant Ki in [1] was found to be 960 nM; in test [3] it was 16 nM; in [4] it was 4 nM. The compound further registered an EC50 in [2] of 2090 nM. In addition, in test [8], the Max was 63%.
In test [9], `COc1cc(CCN)cc(OC)c1OC` [MESCALINE] yielded an EC50 of 2600 nM. The compound further yielded a Max in test [8] of 92%.
Compound `CN(C)CCc1c[nH]c2cccc(O)c12` [PSILOCIN] showed an EC50 in [2] of 2300 nM. In addition, the inhibition constant (Ki) in test [3] was found to be 25 nM. In test [8], this compound registered a Max of 46%.
Take `COc1ccc2c3c1[C@H](CN)CC[C@@H]3CO2`: the results for the Ki in test [1], in test [3] and in test [4] were 3000 nM, 700 nM and 59 nM, respectively.
A word on the ED50: it is the dose that gives a 50% effect, or the effect in half of the subjects. For `COc1cc(CC(C)N)c(OC)cc1Br` (configuration not stated) [BROLAMFETAMINE], the median effective dose (ED50) in test [10] worked out at 0.091 µmol/kg; in [11] it was 1.06 µmol/kg. Moreover, the Max in [8] stood at 79%.
As to `COc1cc(Br)c2occ3c2c1[C@H](CN)CC3`, the Ki in test [1] amounted to 105 nM; in test [3], 2.6 nM; in test [4], 1.1 nM. Also, in [2], a half-maximal response (EC50) required 120 nM. This compound came in with a Max in [8] of 33%. For the same compound, the PS entry in [12] and in [13] was “Partially active” throughout.
Take `COc1ccc2c3c1[C@H](CN)CC[C@H]3CO2`: the Ki in test [1] turned out to be 1000 nM; in test [3], 310 nM; in test [4], 34 nM.
In test [8], `CCN(CC)C(=O)[C@@H]1C=C2c3cccc4[nH]cc(c34)C[C@H]2N(C)C1` [LYSERGIDE] had a Max of 22%.
Consider `COc1cc(Br)c2c3c1[C@H](CN)CC[C@@H]3CO2`, for which the Ki in [1] is 520 nM; in test [3], 8.7 nM; in test [4], 2.8 nM. In test [2], this compound yielded an EC50 of 1100 nM. Besides, in test [8], the Max turned out to be 49%.
